Results on five compounds are retold here after ChEMBL document CHEMBL2010788, “Consequences of linker length alteration of the α7 nicotinic acetylcholine receptor (nAChR) agonist, SEN12333” (Bioorg Med Chem Lett, 2012).

Experiment [1] addresses Neuronal acetylcholine receptor; alpha3/beta4 (Rattus norvegicus, UniProt P04757+P12392). In words: Displacement of [3H]epibatidine from rat alpha3beta4 nAChR expressed in […] cells after 4 hrs by liquid scintillation counting. The class given is cell-based. In outline: (§1)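 Competition binding against racemic [³H]epibatidine. Receptor source: membrane homogenates of HEK293 cells stably transfected with the rat nAChR subtype (α3β4, α4β2 or α7). Affinity reported as Ki.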

Experiment [2] concerns the target Neuronal acetylcholine receptor subunit alpha-7 (Rattus norvegicus) (UniProt Q05941). Kind of experiment: Antagonist activity at wild type rat recombinant alpha7 nAChR expressed in Xenopus oocyte assessed as inhibition of ACh-gated current at 100 uM by voltage clamp electrophysiology assay. The experiment is classed as functional.
Experiment [3] deals with T1, Neuronal acetylcholine receptor subunit alpha-7 (Rattus norvegicus, UniProt Q05941). Kind of experiment: Displacement of [3H]epibatidine from rat alpha7 nAChR expressed in […] cells after 4 hrs by liquid scintillation counting. The class given is cell-based. The method in brief:
as §1
(In general: Displacement assays read how much labelled ligand stays bound in the presence of the test substance.)

Experiment [4] has as its target Neuronal acetylcholine receptor subunit alpha-7 (Rattus norvegicus) (UniProt Q05941). Kind of experiment: Agonist activity at wild type rat recombinant alpha7 nAChR expressed in Xenopus oocyte at 100 uM by voltage clamp electrophysiology assay. The class given is functional.
The target in experiment [5] is Neuronal acetylcholine receptor; alpha4/beta2 (Rattus norvegicus, UniProt P09483+P12390). Kind of experiment: Displacement of [3H]epibatidine from rat alpha4beta2 nAChR expressed in […] cells after 4 hrs by liquid scintillation counting. The class given is cell-based. The method in brief: as §1
Sequence of Neuronal acetylcholine receptor; alpha4/beta2 (P09483 whole entry): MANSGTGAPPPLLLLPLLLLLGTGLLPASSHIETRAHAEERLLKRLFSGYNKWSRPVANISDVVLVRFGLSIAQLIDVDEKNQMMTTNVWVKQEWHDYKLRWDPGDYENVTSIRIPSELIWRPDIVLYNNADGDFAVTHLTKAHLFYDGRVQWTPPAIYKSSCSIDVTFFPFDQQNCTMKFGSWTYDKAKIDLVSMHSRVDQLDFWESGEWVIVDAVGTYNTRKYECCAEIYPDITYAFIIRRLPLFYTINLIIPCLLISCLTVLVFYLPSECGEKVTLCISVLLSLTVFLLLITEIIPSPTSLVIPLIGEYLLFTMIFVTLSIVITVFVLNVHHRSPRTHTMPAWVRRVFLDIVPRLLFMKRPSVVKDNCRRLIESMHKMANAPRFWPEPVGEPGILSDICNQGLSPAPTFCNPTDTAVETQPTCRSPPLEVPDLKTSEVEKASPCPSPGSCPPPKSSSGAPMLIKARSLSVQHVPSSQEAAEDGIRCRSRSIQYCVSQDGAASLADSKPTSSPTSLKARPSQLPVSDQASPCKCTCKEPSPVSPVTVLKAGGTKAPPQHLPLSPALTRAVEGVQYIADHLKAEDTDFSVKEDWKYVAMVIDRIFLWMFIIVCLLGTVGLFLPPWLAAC
Sequence of Neuronal acetylcholine receptor; alpha4/beta2 (P12390 whole entry): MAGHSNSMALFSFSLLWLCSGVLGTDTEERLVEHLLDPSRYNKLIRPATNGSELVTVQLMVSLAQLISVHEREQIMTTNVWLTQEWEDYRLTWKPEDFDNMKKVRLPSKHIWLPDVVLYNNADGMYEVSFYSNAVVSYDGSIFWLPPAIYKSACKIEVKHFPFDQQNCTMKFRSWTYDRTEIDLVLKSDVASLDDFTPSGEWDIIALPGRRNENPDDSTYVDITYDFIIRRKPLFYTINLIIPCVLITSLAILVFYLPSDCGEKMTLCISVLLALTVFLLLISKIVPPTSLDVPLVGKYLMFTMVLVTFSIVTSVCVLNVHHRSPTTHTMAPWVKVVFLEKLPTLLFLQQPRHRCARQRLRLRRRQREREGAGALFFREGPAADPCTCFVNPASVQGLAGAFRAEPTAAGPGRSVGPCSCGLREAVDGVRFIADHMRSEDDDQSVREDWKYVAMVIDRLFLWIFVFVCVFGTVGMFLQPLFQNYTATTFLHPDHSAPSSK
For experiment [6], the target named is T1, Neuronal acetylcholine receptor subunit alpha-7. In words: Partial agonist activity at wild type rat recombinant alpha7 nAChR expressed in Xenopus oocyte by voltage clamp electrophysiology assay. The experiment is classed as functional.
Experiment [7] addresses Neuronal acetylcholine receptor subunit alpha-7 (Rattus norvegicus) (UniProt Q05941). Kind of experiment: Partial agonist activity at wild type rat alpha7 nAChR expressed in Xenopus oocyte by voltage clamp electrophysiology assay relative to acetylcholine. The class given is functional.

Active and inactive are the calls of the source. The rule behind the calls is not given here.

The term Ki denotes the equilibrium dissociation constant of an inhibitor or competing ligand from its target. High values mean weaker binding, low ones tighter binding. One may read the EC50 as the concentration that produces a half-maximal response.

Sequence of Neuronal acetylcholine receptor subunit alpha-7 (Rattus norvegicus) (Q05941 whole entry): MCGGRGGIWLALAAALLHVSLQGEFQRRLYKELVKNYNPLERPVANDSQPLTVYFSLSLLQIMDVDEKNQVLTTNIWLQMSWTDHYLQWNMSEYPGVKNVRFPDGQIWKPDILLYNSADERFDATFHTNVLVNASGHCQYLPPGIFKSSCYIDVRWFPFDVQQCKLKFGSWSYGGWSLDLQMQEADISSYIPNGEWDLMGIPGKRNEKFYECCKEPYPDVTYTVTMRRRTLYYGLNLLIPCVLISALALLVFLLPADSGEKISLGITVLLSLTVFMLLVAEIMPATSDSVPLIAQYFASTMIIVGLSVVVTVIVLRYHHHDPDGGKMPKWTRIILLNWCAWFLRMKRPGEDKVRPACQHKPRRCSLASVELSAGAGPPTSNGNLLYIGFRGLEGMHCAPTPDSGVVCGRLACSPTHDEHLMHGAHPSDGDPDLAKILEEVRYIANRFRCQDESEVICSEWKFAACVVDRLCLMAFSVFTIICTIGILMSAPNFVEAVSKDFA
T1 sequence (Q05941 whole entry): as above
Sequence of Neuronal acetylcholine receptor; alpha3/beta4 (P04757 whole entry): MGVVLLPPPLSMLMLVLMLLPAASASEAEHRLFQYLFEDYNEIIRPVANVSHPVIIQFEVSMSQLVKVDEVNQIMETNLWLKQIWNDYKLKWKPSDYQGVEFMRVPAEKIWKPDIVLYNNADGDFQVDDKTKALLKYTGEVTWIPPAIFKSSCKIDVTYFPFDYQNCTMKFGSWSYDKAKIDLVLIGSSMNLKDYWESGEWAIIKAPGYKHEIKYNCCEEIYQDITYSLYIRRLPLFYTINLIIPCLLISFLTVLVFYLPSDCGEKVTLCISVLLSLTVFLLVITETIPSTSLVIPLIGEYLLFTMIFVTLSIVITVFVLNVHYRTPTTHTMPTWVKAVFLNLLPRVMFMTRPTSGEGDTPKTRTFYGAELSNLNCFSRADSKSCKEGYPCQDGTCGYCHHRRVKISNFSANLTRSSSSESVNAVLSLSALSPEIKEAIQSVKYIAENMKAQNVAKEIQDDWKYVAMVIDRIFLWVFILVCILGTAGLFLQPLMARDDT
Sequence of Neuronal acetylcholine receptor; alpha3/beta4 (P12392 whole entry): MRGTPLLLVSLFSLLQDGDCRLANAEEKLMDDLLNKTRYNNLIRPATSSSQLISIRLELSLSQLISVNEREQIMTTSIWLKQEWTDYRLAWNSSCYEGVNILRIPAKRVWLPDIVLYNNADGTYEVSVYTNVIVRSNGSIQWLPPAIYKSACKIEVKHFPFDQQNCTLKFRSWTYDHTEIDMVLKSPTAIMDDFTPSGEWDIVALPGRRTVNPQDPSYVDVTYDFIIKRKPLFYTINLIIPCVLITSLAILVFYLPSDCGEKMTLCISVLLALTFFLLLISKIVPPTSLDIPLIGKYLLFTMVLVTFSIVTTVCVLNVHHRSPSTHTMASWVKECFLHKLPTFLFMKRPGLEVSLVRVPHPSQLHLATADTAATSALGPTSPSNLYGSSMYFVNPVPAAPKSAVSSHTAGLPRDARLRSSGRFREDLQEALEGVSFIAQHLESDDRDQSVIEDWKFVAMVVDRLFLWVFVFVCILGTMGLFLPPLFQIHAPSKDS

For the compound `O=C(CCN1CCOCC1)Nc1ccc(-c2cccnc2)cc1`, the Ki in experiment [1], in experiment [3] and in experiment [5] was more than 10 µM in each case. The inhibition result in experiment [2] is “inactive”. The result in experiment [4] was inactive.

Take `O=C(CCCCN1CCOCC1)Nc1ccc(-c2cccnc2)cc1`: the values for the Ki in experiment [1], in experiment [3] and in experiment [5] were more than 10 µM, 0.5 µM and more than 10 µM, respectively. Further, the EC50 in experiment [6] turned out to be 9.5 µM. Further, the Activity in experiment [7] came to 11%.

Turning to `O=C(CN1CCOCC1)Nc1ccc(-c2cccnc2)cc1`, the Ki in experiment [1] was more than 10 µM; in experiment [3], 3.9 µM; in experiment [5] it was more than 10 µM. Besides, the inhibition entry in experiment [2] was “inactive”. Besides, the outcome in experiment [4] was inactive.

As to `O=C(CCCN1CCOCC1)Nc1ccc(-c2cccnc2)cc1`, the Ki in experiment [1], in experiment [3] and in experiment [5] was more than 10 µM each time. Besides, the inhibition result in experiment [2] is “inactive”. Also, the result in experiment [4] was inactive.

As to `O=C(CCCCCN1CCOCC1)Nc1ccc(-c2cccnc2)cc1`, the Ki in experiment [1], in experiment [3] and in experiment [5] was more than 10 µM in each case. In addition, the inhibition result in experiment [2] was “inactive”. Also, the result in experiment [4] was inactive.
